pIC50: −log10 of the molar value.
How the values were obtained:
[1] = target: T1, Oxygen-insensitive NAD(P)H nitroreductase (Escherichia coli K-12, UniProt P38489); assay: Prodrug conversion in PBS containing 5% DMSO assessed as Escherichia coli nitroreductase-mediated activation by measuring reduced amine intermediate metabolite formation at 0.01 mg/ml at pH 7.4 in presence of […] by HPLC analysis; format: ADME; conditions: isolated protein
T1 sequence (P38489 whole entry): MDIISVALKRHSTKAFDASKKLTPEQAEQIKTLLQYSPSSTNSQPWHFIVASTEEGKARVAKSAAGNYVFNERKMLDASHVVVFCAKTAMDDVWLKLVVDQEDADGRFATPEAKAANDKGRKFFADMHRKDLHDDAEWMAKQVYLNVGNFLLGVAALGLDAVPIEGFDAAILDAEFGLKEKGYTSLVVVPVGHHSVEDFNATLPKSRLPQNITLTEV
In short: (§1)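 Nitroreductase from E. coli (2 units/mL) with NADPH (1 mg/mL) in PBS, pH 7.4, containing 5% DMSO. The reaction was monitored by HPLC.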

[2] = target: T1, Oxygen-insensitive NAD(P)H nitroreductase; assay: Prodrug conversion in PBS containing 5% DMSO assessed as Escherichia coli nitroreductase-mediated activation by measuring increased consumption of prodrug at 0.01 mg/ml at pH 7.4 in presence of […] by HPLC analysis; conditions: isolated protein; in short: as §1
[3] = Stability of compound in phosphate buffered saline containing 5% DMSO at 0.01 mg/ml at pH 7.4 by HPLC analysis; format: physicochemical; conditions: buffer
In short: (§2)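 Incubation at 37 °C in phosphate buffered saline, pH 7.4, containing 5% DMSO. Aqueous stability was followed over time.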

[4] = Stability of compound in phosphate buffered saline containing 5% DMSO assessed as compound remaining at 0.01 mg/ml at pH 7.4 measured after 1 day by HPLC analysis; format: physicochemical; conditions: read-out: Stability; in short: as §2
[5] = target: T1, Oxygen-insensitive NAD(P)H nitroreductase; assay: Prodrug conversion in PBS containing 5% DMSO assessed as Escherichia coli nitroreductase-mediated activation by measuring release of ethyl (6R)-6-[(2-chloro-4-fluorophenyl)sulfamoyl]cyclohexene-1-carboxylate parent drug at 0.01 mg/ml at pH 7.4 in presence of […] by HPLC analysis; conditions: isolated protein; in short: as §1
Toll-like receptor 4 [6] = target: T2, Toll-like receptor 4 (Homo sapiens, UniProt O00206); assay: Inhibition of human TLR4 expressed in HEK-Blue cells assessed as decrease in LPS-induced TLR4 response at 15 uM incubated for 1 hr followed by LPS stimulation and further incubated for 22 hrs by cell based reporter assay
In short: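 HEK TLR4 reporter cells exposed to compound across a concentration range, then stimulated with LPS. Read-out is optical density at 650 nm. Complete suppression was defined as the OD650 of cells given racemic reference inhibitor at 15 μM. IC50 values were derived from the concentration-response data.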

Toll-like receptor 4 [7] = target: T2, Toll-like receptor 4; assay: Inhibition of human TLR4 expressed in HEK-Blue cells assessed as decrease in LPS-induced TLR4 response incubated for 1 hr followed by LPS stimulation and further incubated for 22 hrs by cell based reporter assay

T2 sequence (O00206 whole entry): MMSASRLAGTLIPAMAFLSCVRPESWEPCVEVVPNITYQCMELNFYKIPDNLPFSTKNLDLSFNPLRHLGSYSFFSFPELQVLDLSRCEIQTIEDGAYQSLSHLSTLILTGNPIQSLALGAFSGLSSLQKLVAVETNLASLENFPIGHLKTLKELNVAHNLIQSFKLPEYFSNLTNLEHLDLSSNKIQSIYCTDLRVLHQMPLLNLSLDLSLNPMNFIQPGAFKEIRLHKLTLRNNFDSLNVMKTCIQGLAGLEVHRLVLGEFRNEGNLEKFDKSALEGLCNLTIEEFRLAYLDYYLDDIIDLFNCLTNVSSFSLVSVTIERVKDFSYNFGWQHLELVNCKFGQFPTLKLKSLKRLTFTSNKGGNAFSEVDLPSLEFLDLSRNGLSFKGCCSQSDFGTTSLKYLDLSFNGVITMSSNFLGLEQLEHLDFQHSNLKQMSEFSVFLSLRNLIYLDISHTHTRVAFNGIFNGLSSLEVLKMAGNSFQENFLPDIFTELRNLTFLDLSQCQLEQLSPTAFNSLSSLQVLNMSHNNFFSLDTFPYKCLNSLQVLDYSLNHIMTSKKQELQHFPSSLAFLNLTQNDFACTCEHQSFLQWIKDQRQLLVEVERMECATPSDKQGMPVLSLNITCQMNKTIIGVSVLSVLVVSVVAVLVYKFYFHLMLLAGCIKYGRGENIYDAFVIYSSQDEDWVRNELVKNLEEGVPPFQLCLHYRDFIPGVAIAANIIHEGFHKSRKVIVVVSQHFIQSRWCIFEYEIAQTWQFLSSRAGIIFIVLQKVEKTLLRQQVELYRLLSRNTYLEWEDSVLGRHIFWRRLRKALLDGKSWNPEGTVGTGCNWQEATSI

Drug metabolism [1]	Drug metabolism [2]	Stability [3]	remaining at 24 h, 0.01 mg/ml [4]	Drug metabolism [5]	inhibition (Toll-like receptor 4 [6])	pIC50 (Toll-like receptor 4 [7])	Compound
Metabolite_Notdetected	Metabolite_Detected	Unstable	85%	Metabolite_Detected			CCOC(=O)C1=CCCCC1S(=O)(=O)N(C(=O)OCc1ccc([N+](=O)[O-])cc1)c1ccc(F)cc1Cl (racemic)
					100%	7.40	CCOC(=O)C1=CCCCC1S(=O)(=O)Nc1ccc(F)cc1Cl (racemic)
		Stable					C#CCN(c1ccc(F)cc1Cl)S(=O)(=O)C1CCCC=C1C(=O)OCC (racemic)
		Unstable	25%				C#CCOC(=O)N(c1ccc(F)cc1Cl)S(=O)(=O)C1CCCC=C1C(=O)OCC (racemic)
Metabolite_Detected	Metabolite_Detected	Stable		Metabolite_Detected			CCOC(=O)C1=CCCCC1S(=O)(=O)N(Cc1ccc([N+](=O)[O-])cc1)c1ccc(F)cc1Cl (racemic)
